For assay [1], the target named is Baculoviral IAP repeat-containing protein 2 (Homo sapiens) (UniProt Q13490). As to the kind of experiment: Induction of cIAP1-mediated ERalpha degradation in human MCF7 cells at 30 uM after 24 hrs by Western blot analysis. The class given is cell-based. An outline of the steps: (§1)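 MCF-7 cells were kept in D-MEM with 10% FBS and penicillin/streptomycin, with 2 nM E2 as physiological agonist, at 37 °C under 5% CO2. Cells (1×10^6) were treated, lysed in SDS buffer and protein was BCA-normalized. Lysates ran on 10-20% SDS-PAGE and PVDF, blocked with 5% skim milk, then probed with rabbit polyclonal anti-ERα (1:200) and β-actin. Detection used HRP secondaries and ECL.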
On the technique in general: Immunoblotting shows a protein as a band on a membrane.

Assay [2] shares this target. The experiment in a line: Induction of FLAG-tagged cIAP1 expressed in human HT1080 cells assessed as RARalpha degradation at 30 uM after 24 hrs by Western blot analysis. Type of assay: cell-based. Particulars: HT-1080. An outline of the steps: (§2)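 HT-1080 cells were grown in RPMI 1640 with 10% heat-inactivated FBS at 37 °C under 5% CO2. Cells (1×10^6) were treated, then lysed in SDS buffer and protein was equalized by BCA. Lysates ran on 10-20% SDS-PAGE and went to PVDF, blocked with 5% skim milk/TBS-T. Blots were probed with anti-CRABP-II or anti-RARα plus β-actin, HRP secondaries, and ECL detection.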

For assay [3] the target is unchanged. As to the kind of experiment: Induction of cIAP1-mediated AR degradation in human MCF7 cells at 30 uM after 24 hrs by Western blot analysis relative to control. The class given is cell-based. An outline of the steps: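 MCF-7 cells were grown in D-MEM with 10% FBS, penicillin/streptomycin and 10 nM DHT at 37 °C under 5% CO2. Cells (1×10^6) were treated, lysed in SDS buffer, and equal protein (by BCA) was run on 10-20% SDS-PAGE and transferred to PVDF. Blots were blocked in 5% skim milk/TBS-T, probed with mouse monoclonal anti-AR (1:200) and β-actin antibody, and read by ECL.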

For assay [4], the system named is HT-1080. The experiment in a line: Induction of CRABP-2 degradation in human HT1080 cells at 10 uM after 24 hrs by Western blot analysis. Type of assay: functional, cell-based. In outline: as §2
The target of assay [5] is Baculoviral IAP repeat-containing protein 2 (Homo sapiens) (UniProt Q13490). As to the kind of experiment: Induction of FLAG-tagged cIAP1 expressed in human HT1080 cells assessed as RARalpha degradation at 10 uM after 24 hrs by Western blot analysis. Type of assay: cell-based. The settings on record: HT-1080. An outline of the steps: as §2
Another assay relates to MCF7. The experiment in a line: Induction of ERalpha degradation in human MCF7 cells at 30 uM after 24 hrs by Western blot analysis. The class given is functional, cell-based. In outline: as §1
Assay [6] addresses Baculoviral IAP repeat-containing protein 2 (Homo sapiens) (UniProt Q13490). The experiment in a line: Induction of cIAP1-mediated ERalpha degradation in human MCF7 cells at 1 to 30 uM after 24 hrs by Western blot analysis. The class given is cell-based. In outline:
as §1

For assay [7] the target is unchanged. As to the kind of experiment: Induction of FLAG-tagged cIAP1 expressed in human HT1080 cells assessed as RARalpha degradation after 24 hrs by Western blot analysis. Particulars: HT-1080. Type of assay: cell-based. In outline:
as §2

Assay [8] has the same target. The experiment in a line: Induction of FLAG-tagged cIAP1 expressed in human HT1080 cells assessed as CRABP-2 degradation at 1 to 30 uM after 24 hrs by Western blot analysis. The class given is cell-based. The settings on record: HT-1080. In outline:
as §2

Assay [9] shares this target. The experiment in a line: Induction of FLAG-tagged cIAP1 expressed in human HT1080 cells assessed as RARalpha degradation at 10 uM after 6 hrs by Western blot analysis in presence of proteasome inhibitor MG132 added 30 mins prior to compound treatment. The settings on record: HT-1080. Type of assay: cell-based. An outline of the steps: as §2
For assay [10] the target is unchanged. As to the kind of experiment: Induction of FLAG-tagged cIAP1 expressed in human HT1080 cells assessed as RARalpha degradation at 10 uM after 6 hrs by Western blot analysis in presence of RAR antagonist LE540 added 30 mins prior to compound treatment. The class given is functional, cell-based. Particulars: HT-1080. In outline:
as §2

Assay [11] deals with HT-1080. As to the kind of experiment: Induction of RARalpha degradation in human HT1080 cells at 10 uM after 24 hrs by Western blot analysis. The class given is functional, cell-based. In outline: as §2

Active and inactive are the calls of the source. The rule behind the calls is not given here.

Sequence of Baculoviral IAP repeat-containing protein 2 (Homo sapiens) (Q13490 whole entry): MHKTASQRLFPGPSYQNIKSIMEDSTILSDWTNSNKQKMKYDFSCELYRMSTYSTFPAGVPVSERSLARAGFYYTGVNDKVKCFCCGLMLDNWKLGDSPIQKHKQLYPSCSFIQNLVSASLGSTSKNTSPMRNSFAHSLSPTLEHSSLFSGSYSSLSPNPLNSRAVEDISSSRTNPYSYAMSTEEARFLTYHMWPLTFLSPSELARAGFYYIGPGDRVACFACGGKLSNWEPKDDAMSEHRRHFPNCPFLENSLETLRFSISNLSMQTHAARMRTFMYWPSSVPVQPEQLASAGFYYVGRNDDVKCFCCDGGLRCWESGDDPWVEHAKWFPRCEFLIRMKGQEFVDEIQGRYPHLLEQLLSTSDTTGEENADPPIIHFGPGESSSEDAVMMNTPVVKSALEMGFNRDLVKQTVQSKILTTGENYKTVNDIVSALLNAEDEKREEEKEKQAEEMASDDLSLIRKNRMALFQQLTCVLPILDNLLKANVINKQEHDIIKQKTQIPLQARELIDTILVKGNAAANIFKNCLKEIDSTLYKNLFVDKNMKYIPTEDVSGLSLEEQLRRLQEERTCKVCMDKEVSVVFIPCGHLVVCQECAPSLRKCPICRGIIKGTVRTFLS

As for `CNC(=O)[C@H](CC(C)C)NC(=O)[C@@H](O)[C@H](N)Cc1ccccc1`, the outcome in assay [1] and in [2] was inactive. Further, the result in [3] was Active.

Regarding `CC1=C(/C=C/C(C)=C/C=C/C(C)=C/C(=O)O)C(C)(C)CC/C1=N\OCC(=O)NCCOCCOCCOC(=O)[C@H](CC(C)C)NC(=O)[C@@H](O)[C@H](N)Cc1ccccc1`, the outcome with HT-1080 [4] was Active. The outcome in [5] was inactive.

As to `C[C@]12CC[C@@H]3c4ccc(O)cc4CC[C@H]3[C@@H]1CCC2=O`, in the assay on MCF7, the result was inactive.

Consider `CC(C)C[C@H](NC(=O)CCCc1ccccc1)C(=O)NCCOCCOCCNC(=O)CO/N=C1\CC[C@H]2[C@@H]3CCc4cc(O)ccc4[C@H]3CC[C@]12C`, for which, in assay [6], the result was inactive.

With `CC(C)C[C@H](NC(=O)[C@@H](O)[C@H](N)Cc1ccccc1)C(=O)NCCOCCOCCOCC(=O)NCCCOc1cc(/C=C/C(=O)c2cc(C(C)(C)C)cc(C(C)(C)C)c2)ccc1C(=O)O`, the Activity result in [7] was “Dose-dependent effect”. The result in assay [8], in assay [9] and in [10] was inactive.

Take `CC(C)C[C@H](NC(=O)[C@@H](O)[C@H](N)Cc1ccccc1)C(=O)NCCOCCOCCOCC(=O)O[C@H]1CC[C@H]2[C@@H]3CC[C@H]4CC(=O)CC[C@]4(C)[C@H]3CC[C@]12C`: the result in assay [3] was Active.

For `CC(C)C[C@H](NC(=O)[C@@H](O)[C@H](N)Cc1ccccc1)C(=O)NCCOCCOCCNC(=O)CO/N=C1\CC[C@H]2[C@@H]3CCc4cc(O)ccc4[C@H]3CC[C@]12C`, the result in assay [1] was Active.

On to `CC(C)C[C@H](NC(=O)CCCc1ccccc1)C(=O)NCCOCCOCCOCC(=O)NCCCOc1cc(/C=C/C(=O)c2cc(C(C)(C)C)cc(C(C)(C)C)c2)ccc1C(=O)O`, for which the outcome in the assay with HT-1080 [11] was inactive.

For the origin of these results see ChEMBL document CHEMBL2150969, “Design, synthesis and biological evaluation of nuclear receptor-degradation inducers” (Bioorg Med Chem, 2011).
